Scp1 inh – Scp-1 phosphatase inhibitors, primary screen, biochemical, colorimetric, uHTS | hit rate 0.88% among 340,000 | Recombinant Scp1, phosphopeptide, malachite green phosphate absorbance | inhibition, % at 20 µM | Carboxy-terminal domain RNA polymerase II polypeptide A small phosphatase 1 (Homo … | AID 493091, 2011;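 active = inhibition above about 50% at 20 µM, limit read from the data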;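 note: plate controls were DMSO wells with enzyme for no effect and wells lacking enzyme for full effect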
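Test system: SCP-1 catalytic domain; Buffer or medium: Acidic Tris acetate buffer with magnesium and detergent; Also added: Phosphorylated 17-residue peptide substrate; Compound: single 20 µM dose, 1% DMSO; Schedule: enzyme reaction 45 min at room temperature, colour 5 min, stabilisation 30 min; Signal: Phosphate-binding colour reagent, absorbance read at 630 nm.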
NadD inh – inhibitors of S. aureus NadD, primary screen, biochemical, colorimetric, uHTS. Nicotinate-nucleotide adenylyltransferase NadD (Staphylococcus aureus N315). purified NadD enzyme, colorimetric absorbance read-out. inhibition, % at 20 µM. hit rate 0.78% among 360,000. AID 602399, 2012; in the data active = inhibition above about 26%
rCAG binder – binders of r(CAG) RNA repeats, primary screen, biochemical, fluorescence. r(CAG) RNA repeat, TO-PRO-1 dye displacement fluorescence. inhibition, % at 3 µM. hit rate 1.3% among 370,000;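 active = inhibition above the plate cutoff, the mean of all test compounds on that plate plus 3 SD, cut at about 35% in these data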;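 note: 0% = DMSO alone and 100% = 100 µM mitoxantrone as full dye displacement; higher means more dye released from RNA so lower well fluorescence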
STEP block – STEP phosphatase inhibitors, primary screen, biochemical, fluorescence intensity, uHTS | inhibition, % at 20 µM | hit rate 0.25% among 360,000 | AID 588621, 2011 | Tyrosine-protein phosphatase non-receptor type 5 (Homo sapiens), P54829 | recombinant STEP, OMFP fluorogenic substrate;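 active = inhibition at 20 µM, scaled per plate between control wells, above about 37%, limit read from the data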;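 note: 0% = DMSO with enzyme and substrate and 100% = substrate only without enzyme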
Target sequence (P54829 whole entry, looked up): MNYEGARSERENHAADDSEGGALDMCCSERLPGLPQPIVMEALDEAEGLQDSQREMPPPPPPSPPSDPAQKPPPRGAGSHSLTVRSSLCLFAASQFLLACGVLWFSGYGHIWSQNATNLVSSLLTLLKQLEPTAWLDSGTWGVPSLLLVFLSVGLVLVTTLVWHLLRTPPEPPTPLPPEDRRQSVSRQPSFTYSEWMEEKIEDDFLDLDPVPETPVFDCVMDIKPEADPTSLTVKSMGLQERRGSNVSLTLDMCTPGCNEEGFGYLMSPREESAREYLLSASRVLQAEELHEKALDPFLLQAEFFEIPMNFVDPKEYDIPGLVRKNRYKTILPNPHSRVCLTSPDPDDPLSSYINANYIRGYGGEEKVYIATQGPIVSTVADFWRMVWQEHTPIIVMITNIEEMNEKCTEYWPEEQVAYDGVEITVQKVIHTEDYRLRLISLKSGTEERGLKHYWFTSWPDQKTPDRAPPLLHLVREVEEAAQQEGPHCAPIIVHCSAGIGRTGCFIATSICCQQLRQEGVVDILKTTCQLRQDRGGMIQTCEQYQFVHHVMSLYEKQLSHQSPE
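Test system: STEP tyrosine phosphatase / Reagent: OMFP at 25 µM / Doses: 20 µM, 1% DMSO / Read-out: percent inhibition scaled to no-enzyme and uninhibited-enzyme controls, plate-pattern corrected / Detection: FITC-channel fluorescence of OMFP product / Medium: Bis-Tris buffer pH 6.0, 2.5 mM DTT, 0.005% Tween 20 / Schedule: 20 min at room temperature, dark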
LMPTP inh – LMPTP phosphatase inhibitors, primary screen, biochemical, fluorescence intensity, uHTS; recombinant LMPTP-A, OMFP fluorogenic substrate; hit rate 0.22% among 360,000; AID 651560, 2012; inhibition, % at 20 µM; Low molecular weight phosphotyrosine protein phosphatase (Homo sapiens), P24666;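 active = compounds that cut the enzyme signal by at least half of the control window in the single-dose screen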;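 note: plate controls were DMSO wells with enzyme plus substrate for no effect and substrate without enzyme for full effect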
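Test system: LMPTP-A phosphatase enzyme. Amount: LMPTP-A at 0.625 nM final in the reaction. Reagent: OMFP substrate, 400 µM final. Times: 50 min at room temperature. Signal: endpoint fluorescence intensity from OMFP dephosphorylation. Read-out basis: % inhibition. Benchmarks: no-enzyme and uninhibited controls.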
rCAG binder conf – small molecules binding CAG repeat RNA – biochemical, fluorescence, confirmation; inhibition, % at 3 µM; AID 652065, 2013; shares compounds with rCAG binder; r(CAG) RNA repeat, TO-PRO-1 dye displacement fluorescence; hit rate 70% among 4,300;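 active = inhibition above a per-plate cutoff, the mean inhibition of sample wells plus 3 SD, cut at about 35% in these data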;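 note: loss of TO-PRO-1 fluorescence as compound displaces dye from 1x1 AA loop RNA; 0% = DMSO only wells and 100% = 100 µM mitoxantrone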
dCAG dye counter – displacement of TO-PRO-1 from CAG DNA duplex, counter-screen for rCAG RNA repeat binder project, biochemical, fluorescence, TO-PRO-1 dye, d(CAG) DNA oligo; shares compounds with rCAG binder; inhibition, % at 3 µM; AID 652068, 2013; hit rate 94% among 4,300; d(CAG) DNA oligo TO-PRO-1 dye displacement;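 active = inhibition above its plate's cutoff, the mean test-well inhibition plus 3 SD, cut at about 4.8% in these data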;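 note: 0% = DNA dye mix with DMSO and 100% = 100 µM mitoxantrone; hits displace the dye from DNA and so lower well fluorescence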
dCAG dye DR – inhibitors of DNA CAG/GTC TO-PRO-1 complex, dose response, counter-screen for rCAG RNA repeat binder project, biochemical, fluorescence, TO-PRO-1 dye. shares compounds with rCAG binder. DNA CAG/GTC duplex TO-PRO-1 dye displacement fluorescence. IC50, µM. hit rate 20% among 250. AID 686960, 2013; in the data active = IC50 below about 10 µM
Numbers without * were called inactive; i = inactive; . = no result given. Rows were chosen to be rich in hits. Some 2.6% of all compounds tested hit in one or more screens of this group.

SMILES	Scp1 inh	NadD inh	rCAG binder	STEP block	LMPTP inh	rCAG binder conf	dCAG dye counter	others
C#CCNC(=O)C[C@@H]1C(=O)N(Cc2ccc(OC)cc2)C2=CCN(C(=O)OC(C)(C)C)C[C@]21C(=O)OCC	.	.	2	.	.	.	.
CN(C)c1ccc(NC(=O)NC2CCCCN(Cc3cccc(Cl)c3)C2=O)cc1 (centres undefined)	.	.	6	.	.	.	.
O=C(O)c1cc(NS(=O)(=O)c2ccc(N3CCOCC3)c([N+](=O)[O-])c2)cc(C(=O)O)c1	0	-2	2	2	-1	.	.
O=C(COc1ccccc1/C=C1/NC(=O)NC1=O)Nc1ccccc1	4	9	1	0	-2	.	.
O=C(CCN1C(=O)/C(=C/c2ccccc2)SC1=S)Nc1cccnc1	-2	-3	2	3	2	.	.
O=C1NN(c2ccccc2)C(=O)/C1=C/c1coc2ccccc2c1=O	-4	8	39*	7	0	11	3
CC1(C)OC(C)(C)C(=N/O)/C1=N\N	.	.	1	.	.	.	.
CC(C)c1c(C(=O)Nc2ccccc2)c(-c2ccccc2)c(-c2ccc(F)cc2)n1CC[C@@H](O)C[C@@H](O)CC(=O)O	.	12	37*	3	0	36*	9.9*
CCOC(=O)CN1C(=O)S/C(=C/c2ccc(OC)c([N+](=O)[O-])c2)C1=O	-10	-6	4	-3	1	.	.
C=CCSc1nnc(-c2ccccc2N=Cc2c(C)[nH]n(-c3ccccc3)c2=O)c(=O)[nH]1	1	9	41*	0	3	33	9.6*
O=C(NCC1CCCO1)c1onc(CSc2cccc3ccccc23)c1C(=O)O (centres undefined)	-4	-6	42*	2	-1	40*	6.2*
N#Cc1ccccc1N1CCN(C(=O)C2CCN(c3ncnc4c3sc3cccc(F)c34)CC2)CC1	.	.	10	.	.	.	.
COC(=O)C1CN(Cc2ccccc2)CCS(=O)(=O)N1Cc1ccc(F)cc1 (centres undefined)	.	.	0	.	.	.	.
COc1cccc(C(=O)n2ccc3ccc(-c4ccc5ccn(C(=O)c6cccc(OC)c6)c5c4)cc32)c1	.	.	7	.	.	.	.
COc1c(/C=C2\SC(=Nc3ccccc3Cl)NC2=O)cccc1[N+](=O)[O-]	-9	9	37*	-2	1	71*	29*	dCAG dye DR=i
CCc1ccc([C@H]2C(C(=O)O)=C[C@@H](CC3CCCC3)N2S(=O)(=O)c2ccc(C)cc2)cc1	8	12	76*	-1	1	62*	26*
CC(Oc1ccccc1Cl)C(=O)Nc1ccc(S(=O)(=O)Nc2nccs2)cc1 (centres undefined)	-8	1	54*	-1	0	54*	13*
CCC(Oc1ccc(C)cc1)C(=O)Nc1ccc(S(=O)(=O)Nc2cc(C)on2)cc1 (centres undefined)	2	-2	36*	-1	1	21	2
Cc1cccc(-n2ccc(=O)c(C(=O)Nc3ccc(S(=O)(=O)Nc4onc(C)c4C)cc3)n2)c1	-8	5	39*	1	-1	43*	12*
O=C(O)c1cc(S(=O)(=O)Nc2ccc(OCc3ccccc3)cc2)ccc1Br	-15	-3	45*	0	0	28	7.5*
CCc1cc(C(=O)O)c(NC(=O)c2cc(OC)c(OC)c(OC)c2)s1	-10	-1	38*	0	2	20	3
Cc1cc(NS(=O)(=O)c2ccc(NC(=O)CSc3nnc(-c4cnccn4)n3-c3ccccc3)cc2)nc(C)n1	.	.	16	.	.	.	.

Assay outcomes as filed in PubChem.
